Source: ChEMBL document CHEMBL1811805, “Molecular factors governing inhibition of arylimidamides against Leishmania: conservative computational modeling to improve chemotherapies” (Bioorg Med Chem, 2011)

Assays:
Leishmania donovani = experiment: Antileishmanial activity against Leishmania donovani axenic amastigotes after 3 days by tetrazolium dye based spectrophotometric analysis at pH 5.5; type: functional, organism-based; settings: 72 h
Method in brief: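 Ld1s axenic amastigote-like L. donovani grown in potassium-based medium, pH 5.5, 37 °C; exposed to compounds for three days; tetrazolium dye added and read spectrophotometrically. IC50 (μM) averaged with standard errors, n ≥ 3.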

Leishmania amazonensis = experiment: Antileishmanial activity against beta-lactamase transfected Leishmania amazonensis promastigotes infected in macrophages after 72 hrs by spectrophotometric analysis; type: functional, organism-based
Method in brief: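 Macrophages plated and adhered overnight; infected with β-lactamase-transfected L. amazonensis promastigotes (MOI 5:1) overnight; compounds added for 72 hours at 34 °C; nitrocefin in lysis buffer added for 3 to 5 hours further; absorbance read at 490 nm. IC50 (μM) averaged with standard errors, n ≥ 3.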

SMILES	IC50 (Leishmania donovani)	IC50 (Leishmania amazonensis)
N/C(=N\c1ccc(-c2ccc(-c3ccc(/N=C(\N)c4ccccn4)cc3OC3CCNCC3)o2)c(OC2CCNCC2)c1)c1ccccn1	59 µM	> 10 µM
Cc1cccc(C(=N)Nc2ccc(-c3ccc(-c4ccc(NC(=N)c5cccc(C)n5)cc4C)o3)c(C)c2)n1	> 50 µM	3.1 µM
N=C(Nc1ccc(-c2ccc(-c3ccc(NC(=N)c4ccccn4)cc3F)o2)c(F)c1)c1ccccn1	4.2 µM	1.4 µM
CC(C)Oc1cc(NC(=N)c2ccn(C)n2)ccc1-c1ccc(-c2ccc(NC(=N)c3ccn(C)n3)cc2OC(C)C)o1	5.8 µM	0.74 µM
CC(C)Oc1cc(NC(=N)c2ncc[nH]2)ccc1-c1ccc(-c2ccc(NC(=N)c3ncc[nH]3)cc2OC(C)C)o1	1 µM	0.37 µM
CC(C)Oc1cc(NC(=N)c2ccc(Cl)cn2)ccc1-c1ccc(-c2ccc(NC(=N)c3ccc(Cl)cn3)cc2OC(C)C)o1	5.6 µM	> 10 µM
N=C(Nc1ccc(-c2ccc(-c3ccc(NC(=N)c4c[nH]cn4)cc3OC3CCCC3)o2)c(OC2CCCC2)c1)c1c[nH]cn1	14 µM	> 10 µM
COC(=O)[C@H](N)CCOc1cc(NC(=N)c2ccccn2)ccc1-c1ccc(-c2ccc(NC(=N)c3ccccn3)cc2OCC[C@H](N)C(=O)OC)s1	> 100 µM	5.5 µM
N=C(Nc1ccc(-c2ccc(-c3ccc(NC(=N)c4ccccn4)cc3O)o2)c(O)c1)c1ccccn1	1.5 µM	0.96 µM
N=C(Nc1ccc(-c2ccc(-c3ccc(NC(=N)c4ccccn4)cc3OCc3ccccc3)o2)c(OCc2ccccc2)c1)c1ccccn1	4.5 µM	0.51 µM
N=C(Nc1ccc(-c2ccc(-c3ccc(NC(=N)c4ccccn4)cc3Br)o2)c(Br)c1)c1ccccn1	1.2 µM	0.62 µM
Cc1c(-c2ccc(NC(=N)c3ccccn3)cc2)oc(-c2ccc(NC(=N)c3ccccn3)cc2)c1C	0.37 µM	0.11 µM
CC(C)Oc1cc(NC(=N)c2ncccn2)ccc1-c1ccc(-c2ccc(NC(=N)c3ncccn3)cc2OC(C)C)o1	0.55 µM	0.7 µM
CC(C)Oc1cc(NC(=N)c2cn(C)cn2)ccc1-c1ccc(-c2ccc(NC(=N)c3cn(C)cn3)cc2OC(C)C)o1	31 µM	5 µM
Cc1nc(C(=N)Nc2ccc(-c3ccc(-c4ccc(NC(=N)c5csc(C)n5)cc4OC(C)C)o3)c(OC(C)C)c2)cs1	1.4 µM	0.17 µM
N=C(Nc1ccc(-c2ccc(-c3ccc(NC(=N)c4ccccn4)nc3)o2)cn1)c1ccccn1	> 50 µM	> 10 µM
N=C(Nc1ccc(-c2ccc(-c3ccc(NC(=N)c4ccccn4)cc3OC3CCCC3)o2)c(OC2CCCC2)c1)c1ccccn1	1.4 µM	0.17 µM
N=C(Nc1ccc(-c2ccc(-c3ccc(NC(=N)c4ncccn4)cc3OC3CCCC3)o2)c(OC2CCCC2)c1)c1ncccn1	1.5 µM	0.21 µM
CC(C)Oc1cc(NC(=N)c2cnccn2)ccc1-c1ccc(-c2ccc(NC(=N)c3cnccn3)cc2OC(C)C)o1	20 µM	3.7 µM
CC(C)Oc1cc(NC(=N)c2ccc[nH]2)ccc1-c1ccc(-c2ccc(NC(=N)c3ccc[nH]3)cc2OC(C)C)o1	16 µM	0.9 µM
N=C(Nc1cnc(-c2ccc(-c3cnc(NC(=N)c4ccccn4)cn3)o2)cn1)c1ccccn1	> 100 µM	> 10 µM
N=C(Nc1ncc(-c2ccc(-c3cnc(NC(=N)c4ccccn4)nc3)o2)cn1)c1ccccn1	> 100 µM	> 10 µM
N=C(Nc1ccc(-c2ccc(-c3ccc(NC(=N)c4cnccn4)cc3)o2)cc1)c1cnccn1	> 100 µM	> 10 µM
N=C(Nc1ccc(-c2ccc(-c3ccc(NC(=N)c4ccccn4)cc3OCC(F)(F)F)o2)c(OCC(F)(F)F)c1)c1ccccn1	1.1 µM	0.25 µM
CC(C)Oc1cc(NC(=N)c2ccc(F)cn2)ccc1-c1ccc(-c2ccc(NC(=N)c3ccc(F)cn3)cc2OC(C)C)o1	2.5 µM	0.59 µM
CC(C)Oc1cc(NC(=N)c2ccccn2)ccc1-c1ccc(-c2ccc(NC(=N)c3ccccn3)cc2OC(C)C)s1	0.68 µM	0.045 µM
COc1ccc(C(=N)Nc2ccc(-c3ccc(-c4ccc(NC(=N)c5ccc(OC)cn5)cc4OC(C)C)o3)c(OC(C)C)c2)nc1	1 µM	0.13 µM

SMILES	IC50 (Leishmania donovani)	IC50 (Leishmania amazonensis)
CC(C)Oc1cc(NC(=N)c2ccc(Br)cn2)ccc1-c1ccc(-c2ccc(NC(=N)c3ccc(Br)cn3)cc2OC(C)C)o1	28 µM	> 10 µM
CC(C)N1CCC(Oc2cc(NC(=N)c3ccccn3)ccc2-c2ccc(-c3ccc(NC(=N)c4ccccn4)cc3OC3CCN(C(C)C)CC3)o2)CC1	28 µM	2.1 µM
N=C(Nc1ccc(-c2ccc(-c3ccc(NC(=N)c4ccc(Cl)cn4)cc3OC3CCCC3)o2)c(OC2CCCC2)c1)c1ccc(Cl)cn1	> 100 µM	> 10 µM
N=C(Nc1ccc(-c2ccc(-c3ccc(NC(=N)c4ccc(Br)cn4)cc3OC3CCCC3)o2)c(OC2CCCC2)c1)c1ccc(Br)cn1	> 100 µM	> 10 µM
CC(C)COc1cc(NC(=N)c2ccccn2)ccc1-c1ccc(-c2ccc(NC(=N)c3ccccn3)cc2OCC(C)C)o1	1.1 µM	0.095 µM
CC(C)Oc1cc(NC(=N)c2ccc(N3CCCC3)cn2)ccc1-c1ccc(-c2ccc(NC(=N)c3ccc(N4CCCC4)cn3)cc2OC(C)C)o1	1.9 µM	0.27 µM
COc1cccc(C(=N)Nc2ccc(-c3ccc(-c4ccc(NC(=N)c5cccc(OC)n5)cc4OC(C)C)o3)c(OC(C)C)c2)n1	4.5 µM	2.7 µM
CC(C)COc1cc(NC(=N)c2c[nH]cn2)ccc1-c1ccc(-c2ccc(NC(=N)c3c[nH]cn3)cc2OCC(C)C)o1	23 µM	> 10 µM
CC(C)COc1cc(NC(=N)c2ccc(Br)cn2)ccc1-c1ccc(-c2ccc(NC(=N)c3ccc(Br)cn3)cc2OCC(C)C)o1	> 50 µM	> 10 µM
CC(C)COc1cc(NC(=N)c2ncccn2)ccc1-c1ccc(-c2ccc(NC(=N)c3ncccn3)cc2OCC(C)C)o1	2.4 µM	0.49 µM
CC(=N)Nc1ccc(-c2ccc(-c3ccc(NC(C)=N)cc3OC3CCCC3)o2)c(OC2CCCC2)c1	41 µM	4.7 µM
CC(C)Oc1cc(NC(=N)c2cccnn2)ccc1-c1ccc(-c2ccc(NC(=N)c3cccnn3)cc2OC(C)C)o1	1.1 µM	1.1 µM
CC(C)Oc1cc(NC(=N)c2csc(N)n2)ccc1-c1ccc(-c2ccc(NC(=N)c3csc(N)n3)cc2OC(C)C)o1	21 µM	1.7 µM
CC(=O)Nc1nc(C(=N)Nc2ccc(-c3ccc(-c4ccc(NC(=N)c5csc(NC(C)=O)n5)cc4OC(C)C)o3)c(OC(C)C)c2)cs1	> 100 µM	0.22 µM
CC(C)Oc1cc(NC(=N)c2ccc(N)cn2)ccc1-c1ccc(-c2ccc(NC(=N)c3ccc(N)cn3)cc2OC(C)C)o1	0.82 µM	0.64 µM
CC(=O)N(C)c1nc(C(=N)Nc2ccc(-c3ccc(-c4ccc(NC(=N)c5csc(N(C)C(C)=O)n5)cc4OC(C)C)o3)c(OC(C)C)c2)cs1	3.6 µM	0.81 µM
CNc1nc(C(=N)Nc2ccc(-c3ccc(-c4ccc(NC(=N)c5csc(NC)n5)cc4OC(C)C)o3)c(OC(C)C)c2)cs1	1.3 µM	0.3 µM
CC(C)CCOc1cc(NC(=N)c2ccccn2)ccc1-c1ccc(-c2ccc(NC(=N)c3ccccn3)cc2OCCC(C)C)o1	5.1 µM	> 10 µM
CC(C)(C)CCOc1cc(NC(=N)c2ccccn2)ccc1-c1ccc(-c2ccc(NC(=N)c3ccccn3)cc2OCCC(C)(C)C)o1	28 µM	> 10 µM
CC(C)CCOc1cc(NC(=N)c2ncccn2)ccc1-c1ccc(-c2ccc(NC(=N)c3ncccn3)cc2OCCC(C)C)o1	7.9 µM	0.32 µM
Cc1cc(NC(=N)c2ccccn2)ccc1-c1ccc(-c2ccc(NC(=N)c3ccccn3)cc2C)o1	0.67 µM	0.29 µM
N=C(Nc1ccc(-c2cc(-c3ccccc3)c(-c3ccc(NC(=N)c4ccccn4)cc3)o2)cc1)c1ccccn1	1.7 µM	0.11 µM
N=C(Nc1ccc(-c2ccc(-c3ccc(NC(=N)c4ccccn4)cc3Cl)o2)c(Cl)c1)c1ccccn1	2 µM	0.56 µM
COc1cc(NC(=N)c2ccccn2)ccc1-c1ccc(-c2ccc(NC(=N)c3ccccn3)cc2OC)o1	0.53 µM	0.37 µM
Cc1ccc(C(=N)Nc2ccc(-c3ccc(-c4ccc(NC(=N)c5ccc(C)cn5)cc4C)o3)c(C)c2)nc1	0.84 µM	0.16 µM
N=C(Nc1ccc(-c2ccc(-c3ccc(NC(=N)c4ccccn4)cc3)o2)cc1)c1ccccn1	1.6 µM	0.53 µM
